The text below walks through data of ChEMBL document CHEMBL1127022, “Transformation of monoamine oxidase-B primary amine substrates into time-dependent inhibitors. Tertiary amine homologues of primary amine substrates” (J Med Chem, 1993).

SMILES strings stand for the structures.

Data set [1] deals with T1, Amine oxidase [flavin-containing] B (Bos taurus, UniProt P56560).
T1 sequence (P56560 whole entry): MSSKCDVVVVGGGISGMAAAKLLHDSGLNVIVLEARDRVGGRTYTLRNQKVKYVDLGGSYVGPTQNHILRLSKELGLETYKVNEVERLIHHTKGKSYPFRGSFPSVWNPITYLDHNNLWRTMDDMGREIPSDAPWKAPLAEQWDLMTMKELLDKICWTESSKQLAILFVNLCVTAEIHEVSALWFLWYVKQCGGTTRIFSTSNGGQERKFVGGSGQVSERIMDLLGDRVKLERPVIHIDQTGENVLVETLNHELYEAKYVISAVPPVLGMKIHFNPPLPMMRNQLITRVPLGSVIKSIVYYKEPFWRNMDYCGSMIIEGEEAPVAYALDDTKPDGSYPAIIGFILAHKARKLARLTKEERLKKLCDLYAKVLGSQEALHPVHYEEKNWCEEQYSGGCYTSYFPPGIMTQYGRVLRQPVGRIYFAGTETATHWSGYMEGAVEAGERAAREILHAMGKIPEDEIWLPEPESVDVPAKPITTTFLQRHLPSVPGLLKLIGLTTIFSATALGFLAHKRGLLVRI
Kind of data set: Inactivation kinetic constant Monoamine oxidase-B from Bovine liver. The settings on record: cattle. An outline of the steps:
(§1)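 Bovine liver MAO-B was added to inhibitor at various concentrations in 100 mM potassium phosphate, pH 7.40, with 2.0 mM β-mercaptoethanol or glutathione, at 25 °C. Aliquots taken over time were assayed with 0.5 mM cinnamylamine in 100 mM Tris, pH 9.0, and corrected against a no-inhibitor control. Ki and kinact came from Kitz–Wilson analysis.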

For data set [2], the target named is T1, Amine oxidase [flavin-containing] B. Kind of data set: Inhibition of Monoamine oxidase-B from Bovine liver. An outline of the steps: as §1
For data set [3] the target is unchanged. Kind of data set: Catalysis activity was calculated for Monoamine oxidase-B from Bovine liver. Conditions: cattle. Summed up:
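Purified bovine liver MAO-B, with the test amine as substrate. Km and kcat were obtained by following the rate of hydrogen peroxide formation.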

Turning to `CN(C)CCCc1ccccc1`, the kinact in data set [1] is 0.00717 s⁻¹. This molecule gave a Ki in data set [2] of 0.38 mM. Moreover, in data set [3], the k cat was 0.21 s⁻¹.
On to `CCCNCCc1ccccc1`, for which the kinact in data set [1] is 0.0767 s⁻¹. Further, in data set [2], the affinity, expressed as Ki, was 4 mM.
On to `CN(C)CCc1ccccc1`, for which the kinact in data set [1] is 0.128 s⁻¹. The Ki in data set [2] came to 7.1 mM. Moreover, the k cat in data set [3] was 1.4 s⁻¹.
Take `CN(C)CCCCc1ccccc1`: in data set [1], the kinact was determined as 4.83e-05 s⁻¹. Moreover, the Ki in data set [2] is 10 mM.
Taken in the same sequence, the figures for `CCCCCN(C)C` were 0.000267 s⁻¹ and 2.1 mM.
Taken in the same sequence, the figures for `CN(C)CCC(=O)c1ccccc1` were 0.0288 s⁻¹ and 0.35 mM.

The term kinact denotes the maximal first-order rate at which the target is inactivated. What is called Ki is a measure of affinity in units of concentration, obtained from inhibition or displacement.
